Experimental data taken from ChEMBL document CHEMBL4382192, “Discovery of a potent dual ALK and EGFR T790M inhibitor” (Eur J Med Chem, 2017).

Columns and labels:
[1] = Drug uptake in mouse lung at 10 mg/kg, po after 8 hrs; assay type: ADME, organism-based; details: read-out: Drug uptake
[2] = tested on: Tyrosine-protein kinase ABL1 (Homo sapiens), P00519 [F317I]; test: Binding affinity to human non-phosphorylated ABL1 F317I mutant (S229 to K512 residues) expressed in mammalian expression system assessed as residual binding level at 1 uM by Kinomescan method relative to control
How it was run: (§1)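 Kinome-wide selectivity panel run by the KINOMEscan method, with the test compound at a single concentration of 1 μM. Wild-type and mutant kinases were profiled in the same screen.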

[3] = tested on: Tyrosine-protein kinase ABL1 (Homo sapiens), P00519 [H396P]; test: Binding affinity to human phosphorylated ABL1 H396P mutant (S229 to K512 residues) expressed in mammalian expression system assessed as residual binding level at 1 uM by Kinomescan method relative to control; how it was run: as §1
[4] = target: Activin receptor type-2B (Homo sapiens) (UniProt Q13705); test: Binding affinity to wild-type human ACVR2B (H169 to D504 residues) expressed in bacterial expression system assessed as residual binding level at 1 uM by Kinomescan method relative to control
[5] = target: Mitotic checkpoint serine/threonine-protein kinase BUB1 (Homo sapiens) (UniProt O43683); test: Binding affinity to wild-type human partial length BUB1 (Q724 to K1085 residues) expressed in mammalian expression system assessed as residual binding level at 1 uM by Kinomescan method relative to control
[6] = target: Cyclin-dependent kinase 4 (Homo sapiens) (UniProt P11802); test: Binding affinity to wild-type human full length CDK4 (M1 to E303 residues) expressed in mammalian expression system assessed as residual binding level at 1 uM by Kinomescan method relative to control
[7] = target: Serine/threonine-protein kinase Chk2 (Homo sapiens) (UniProt O96017); test: Binding affinity to wild-type human partial length CHEK2 (S253 to E574 residues) expressed in bacterial expression system assessed as residual binding level at 1 uM by Kinomescan method relative to control
[8] = target: Dual specificity protein kinase CLK1 (Homo sapiens) (UniProt P49759); test: Binding affinity to wild-type human full length CLK1 (M1 to I484 residues) expressed in bacterial expression system assessed as residual binding level at 1 uM by Kinomescan method relative to control
[9] = tested on: Epidermal growth factor receptor (Homo sapiens), P00533 [UNDEFINED MUTATION]; test: Binding affinity to human partial length EGFR L747-S752del/P753S mutant expressed in bacterial expression system assessed as residual binding level at 1 uM by Kinomescan method relative to control; how it was run: as §1
[10] = target: Mitogen-activated protein kinase 6 (Homo sapiens) (UniProt Q16659); test: Binding affinity to wild-type human partial length ERK3 (M1 to P413 residues) expressed in bacterial expression system assessed as residual binding level at 1 uM by Kinomescan method relative to control
[11] = target: Fibroblast growth factor receptor 1 (Homo sapiens) (UniProt P11362); test: Binding affinity to wild-type human partial length FGFR1 (P357 to V669 residues) expressed in bacterial expression system assessed as residual binding level at 1 uM by Kinomescan method relative to control
[12] = target: Fibroblast growth factor receptor 3 (Homo sapiens) (UniProt P22607); test: Binding affinity to wild-type human partial length FGFR3 (R442 to S771 residues) expressed in bacterial expression system assessed as residual binding level at 1 uM by Kinomescan method relative to control
[13] = target: Glycogen synthase kinase-3 alpha (Homo sapiens) (UniProt P49840); test: Binding affinity to wild-type human full length GSK3A (M1 to S483 residues) expressed in bacterial expression system assessed as residual binding level at 1 uM by Kinomescan method relative to control
How it was run: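 Single-point kinome-wide KINOMEscan binding panel, test compound at 1 μM, run by the provider's standard protocol.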

[14] = target: Serine/threonine-protein kinase MARK2 (Homo sapiens) (UniProt Q7KZI7); test: Binding affinity to wild-type human partial length MARK2 (M1 to R450 residues) expressed in bacterial expression system assessed as residual binding level at 1 uM by Kinomescan method relative to control
[15] = target: Muscle, skeletal receptor tyrosine-protein kinase (Homo sapiens) (UniProt O15146); test: Binding affinity to wild-type human partial length MUSK (M553 to V869 residues) expressed in bacterial expression system assessed as residual binding level at 1 uM by Kinomescan method relative to control
[16] = target: Serine/threonine-protein kinase PAK 4 (Homo sapiens) (UniProt O96013); test: Binding affinity to wild-type human partial length PAK4 (Q144 to R438 residues) expressed in bacterial expression system assessed as residual binding level at 1 uM by Kinomescan method relative to control
[17] = target: Phosphatidylinositol 5-phosphate 4-kinase type-2 gamma (Homo sapiens) (UniProt Q8TBX8); test: Binding affinity to wild-type human partial length PIP5K2C (M1 to A421 residues) expressed in mammalian expression system assessed as residual binding level at 1 uM by Kinomescan method relative to control
[18] = target: Serine/threonine-protein kinase N1 (Homo sapiens) (UniProt Q16512); test: Binding affinity to wild-type human partial length PKN1 (E598 to C948 residues) expressed in bacterial expression system assessed as residual binding level at 1 uM by Kinomescan method relative to control
[19] = target: Rho-associated protein kinase 2 (Homo sapiens) (UniProt O75116); test: Binding affinity to wild-type human partial length ROCK2 (M1 to T431 residues) expressed in mammalian expression system assessed as residual binding level at 1 uM by Kinomescan method relative to control
[20] = target: Ribosomal protein S6 kinase alpha-5 (Homo sapiens) (UniProt O75582); test: Binding affinity to wild-type human partial length C-terminal RPS6KA5 kinase domain 2 (V390 to T718 residues) expressed in bacterial expression system assessed as residual binding level at 1 uM by Kinomescan method relative to control
[21] = target: Ribosomal protein S6 kinase alpha-6 (Homo sapiens) (UniProt Q9UK32); test: Binding affinity to wild-type human partial length C-terminal RSK4 kinase domain 2 (I401 to Y711 residues) expressed in bacterial expression system assessed as residual binding level at 1 uM by Kinomescan method relative to control
[22] = target: Serine/threonine-protein kinase WNK1 (Homo sapiens) (UniProt Q9H4A3); test: Binding affinity to wild-type human partial length WNK1 (Q194 to A490 residues) expressed in mammalian expression system assessed as residual binding level at 1 uM by Kinomescan method relative to control
[23] = target: Serine/threonine-protein kinase 25 (Homo sapiens) (UniProt O00506); test: Binding affinity to wild-type human partial length YSK1 (V14 to H295 residues) expressed in bacterial expression system assessed as residual binding level at 1 uM by Kinomescan method relative to control
[24] = target: Receptor tyrosine-protein kinase erbB-2 (Homo sapiens, UniProt P04626); test: Inhibition of recombinant His-tagged human ErbB2 cytoplasmic domain expressed in baculovirus expression system by Z-LYTE assay

Dual specificity protein kinase CLK1 (Homo sapiens), sequence (P49759 whole entry, looked up, the tested form may be a part): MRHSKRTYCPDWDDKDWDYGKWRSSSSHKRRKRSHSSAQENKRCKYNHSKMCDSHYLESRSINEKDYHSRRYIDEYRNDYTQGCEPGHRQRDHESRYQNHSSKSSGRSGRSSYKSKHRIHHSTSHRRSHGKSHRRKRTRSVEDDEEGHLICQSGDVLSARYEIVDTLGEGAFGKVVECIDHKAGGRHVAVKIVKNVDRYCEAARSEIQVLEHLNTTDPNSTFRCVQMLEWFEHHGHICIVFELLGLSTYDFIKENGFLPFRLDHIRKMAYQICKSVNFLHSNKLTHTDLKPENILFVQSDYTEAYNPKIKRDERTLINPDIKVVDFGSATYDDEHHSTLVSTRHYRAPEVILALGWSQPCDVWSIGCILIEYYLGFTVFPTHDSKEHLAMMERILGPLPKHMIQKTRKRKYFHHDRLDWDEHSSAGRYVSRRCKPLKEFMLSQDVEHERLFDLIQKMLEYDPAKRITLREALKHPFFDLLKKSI
Cyclin-dependent kinase 4 (Homo sapiens), sequence (P11802 whole entry, the tested form may be a part): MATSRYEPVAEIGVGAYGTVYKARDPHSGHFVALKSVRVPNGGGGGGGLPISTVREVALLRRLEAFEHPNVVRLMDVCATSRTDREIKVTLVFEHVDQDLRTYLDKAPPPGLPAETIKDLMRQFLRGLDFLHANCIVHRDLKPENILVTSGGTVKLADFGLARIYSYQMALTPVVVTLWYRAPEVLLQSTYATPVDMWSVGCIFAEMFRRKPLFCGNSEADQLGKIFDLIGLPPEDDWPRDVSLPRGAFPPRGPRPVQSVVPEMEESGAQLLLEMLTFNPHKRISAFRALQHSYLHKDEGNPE
Serine/threonine-protein kinase 25 (Homo sapiens), sequence (O00506 whole entry, looked up, the tested form may be a part): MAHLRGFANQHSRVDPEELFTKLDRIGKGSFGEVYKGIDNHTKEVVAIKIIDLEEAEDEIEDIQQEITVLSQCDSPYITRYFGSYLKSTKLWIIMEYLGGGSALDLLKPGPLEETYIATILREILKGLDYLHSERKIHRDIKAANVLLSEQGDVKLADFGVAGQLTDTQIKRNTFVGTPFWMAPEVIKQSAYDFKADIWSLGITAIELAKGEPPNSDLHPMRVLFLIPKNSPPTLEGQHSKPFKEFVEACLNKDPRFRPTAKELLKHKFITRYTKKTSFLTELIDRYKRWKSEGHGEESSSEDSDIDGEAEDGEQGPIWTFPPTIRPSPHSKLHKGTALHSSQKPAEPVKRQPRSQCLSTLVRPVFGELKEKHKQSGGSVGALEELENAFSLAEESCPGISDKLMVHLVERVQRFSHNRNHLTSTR
Serine/threonine-protein kinase Chk2 (Homo sapiens), sequence (O96017 whole entry, the tested form may be a part): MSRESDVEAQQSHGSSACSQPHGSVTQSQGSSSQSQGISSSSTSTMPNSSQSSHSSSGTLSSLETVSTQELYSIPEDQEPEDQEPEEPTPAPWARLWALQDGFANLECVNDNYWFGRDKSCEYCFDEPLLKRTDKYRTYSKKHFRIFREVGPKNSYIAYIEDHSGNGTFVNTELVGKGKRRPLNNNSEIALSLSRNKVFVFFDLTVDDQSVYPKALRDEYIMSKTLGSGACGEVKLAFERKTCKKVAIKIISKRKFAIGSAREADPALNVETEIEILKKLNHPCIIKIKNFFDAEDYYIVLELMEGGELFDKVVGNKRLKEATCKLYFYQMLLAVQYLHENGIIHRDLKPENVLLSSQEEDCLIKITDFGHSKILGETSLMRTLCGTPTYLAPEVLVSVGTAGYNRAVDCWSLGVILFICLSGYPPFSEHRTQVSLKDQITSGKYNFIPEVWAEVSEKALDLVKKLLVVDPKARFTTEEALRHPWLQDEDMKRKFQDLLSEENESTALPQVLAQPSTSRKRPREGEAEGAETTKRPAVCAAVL
Fibroblast growth factor receptor 1 (Homo sapiens), sequence (P11362 22-822 limits assumed): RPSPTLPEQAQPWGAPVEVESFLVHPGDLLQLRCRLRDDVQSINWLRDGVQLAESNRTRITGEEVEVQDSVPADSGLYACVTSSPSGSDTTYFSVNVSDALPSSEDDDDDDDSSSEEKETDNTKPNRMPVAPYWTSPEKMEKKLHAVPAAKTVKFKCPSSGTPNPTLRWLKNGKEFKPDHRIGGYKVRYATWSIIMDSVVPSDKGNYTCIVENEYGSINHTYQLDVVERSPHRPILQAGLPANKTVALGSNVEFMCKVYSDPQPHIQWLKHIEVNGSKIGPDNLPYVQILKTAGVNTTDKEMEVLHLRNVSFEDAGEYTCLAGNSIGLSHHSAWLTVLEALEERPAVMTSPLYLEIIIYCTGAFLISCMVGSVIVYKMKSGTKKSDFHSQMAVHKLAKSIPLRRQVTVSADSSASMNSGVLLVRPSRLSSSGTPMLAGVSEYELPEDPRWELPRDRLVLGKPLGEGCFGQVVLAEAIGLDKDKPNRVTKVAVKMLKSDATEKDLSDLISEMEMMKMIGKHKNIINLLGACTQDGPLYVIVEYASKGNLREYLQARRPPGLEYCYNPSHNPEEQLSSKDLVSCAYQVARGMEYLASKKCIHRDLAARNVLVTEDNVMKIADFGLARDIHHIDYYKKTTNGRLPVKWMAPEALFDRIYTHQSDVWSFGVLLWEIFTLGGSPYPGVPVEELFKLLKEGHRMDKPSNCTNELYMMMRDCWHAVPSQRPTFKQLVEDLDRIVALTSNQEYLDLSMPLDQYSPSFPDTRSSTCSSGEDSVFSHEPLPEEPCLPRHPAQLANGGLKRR
Phosphatidylinositol 5-phosphate 4-kinase type-2 gamma (Homo sapiens), sequence (Q8TBX8 whole entry, the tested form may be a part): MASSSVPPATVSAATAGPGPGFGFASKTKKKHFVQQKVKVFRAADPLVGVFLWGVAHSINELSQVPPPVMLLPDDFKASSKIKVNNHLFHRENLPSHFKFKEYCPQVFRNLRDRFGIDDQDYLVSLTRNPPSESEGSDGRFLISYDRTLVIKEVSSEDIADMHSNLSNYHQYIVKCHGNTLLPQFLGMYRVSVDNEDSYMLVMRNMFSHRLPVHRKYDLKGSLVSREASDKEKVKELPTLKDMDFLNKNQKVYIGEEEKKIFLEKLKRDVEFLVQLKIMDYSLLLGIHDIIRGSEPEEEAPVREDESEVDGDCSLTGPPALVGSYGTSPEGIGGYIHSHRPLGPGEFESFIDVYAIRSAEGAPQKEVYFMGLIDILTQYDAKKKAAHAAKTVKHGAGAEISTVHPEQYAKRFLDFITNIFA
Rho-associated protein kinase 2 (Homo sapiens), sequence (O75116 whole entry, looked up, the tested form may be a part): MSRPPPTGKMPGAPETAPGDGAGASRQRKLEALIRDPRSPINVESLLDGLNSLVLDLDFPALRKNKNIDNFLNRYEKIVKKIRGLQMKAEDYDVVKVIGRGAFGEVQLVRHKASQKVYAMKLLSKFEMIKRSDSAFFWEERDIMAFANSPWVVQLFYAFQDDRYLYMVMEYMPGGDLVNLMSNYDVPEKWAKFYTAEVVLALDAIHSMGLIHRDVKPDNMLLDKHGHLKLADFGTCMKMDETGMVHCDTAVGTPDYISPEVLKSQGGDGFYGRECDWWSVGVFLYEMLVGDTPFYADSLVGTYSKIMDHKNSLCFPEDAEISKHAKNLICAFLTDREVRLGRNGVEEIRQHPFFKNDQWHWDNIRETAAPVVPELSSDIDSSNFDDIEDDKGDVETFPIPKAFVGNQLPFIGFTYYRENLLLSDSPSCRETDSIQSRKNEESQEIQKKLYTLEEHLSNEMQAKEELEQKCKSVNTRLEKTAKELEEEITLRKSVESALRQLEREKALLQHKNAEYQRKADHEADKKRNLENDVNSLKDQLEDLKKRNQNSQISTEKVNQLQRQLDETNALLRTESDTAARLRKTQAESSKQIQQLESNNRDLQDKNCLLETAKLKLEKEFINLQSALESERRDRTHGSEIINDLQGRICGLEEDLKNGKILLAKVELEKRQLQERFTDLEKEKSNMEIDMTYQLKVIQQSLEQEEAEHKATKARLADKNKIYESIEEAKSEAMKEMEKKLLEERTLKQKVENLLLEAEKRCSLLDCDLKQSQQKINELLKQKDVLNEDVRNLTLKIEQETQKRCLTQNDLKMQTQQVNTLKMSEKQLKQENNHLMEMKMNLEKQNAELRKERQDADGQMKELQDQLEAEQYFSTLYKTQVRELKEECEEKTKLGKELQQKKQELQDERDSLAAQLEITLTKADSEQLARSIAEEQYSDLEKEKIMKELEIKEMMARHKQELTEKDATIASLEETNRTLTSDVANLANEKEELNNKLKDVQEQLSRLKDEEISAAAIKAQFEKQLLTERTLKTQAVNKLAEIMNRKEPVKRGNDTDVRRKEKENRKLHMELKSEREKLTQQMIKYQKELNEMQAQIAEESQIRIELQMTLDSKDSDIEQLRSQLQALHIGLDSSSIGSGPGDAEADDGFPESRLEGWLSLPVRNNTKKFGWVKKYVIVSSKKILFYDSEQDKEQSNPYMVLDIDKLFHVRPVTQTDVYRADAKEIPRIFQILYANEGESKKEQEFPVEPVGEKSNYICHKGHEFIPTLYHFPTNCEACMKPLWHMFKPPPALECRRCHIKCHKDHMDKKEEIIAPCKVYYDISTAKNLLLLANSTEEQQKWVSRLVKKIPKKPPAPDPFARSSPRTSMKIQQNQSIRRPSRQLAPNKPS
Serine/threonine-protein kinase PAK 4 (Homo sapiens), sequence (O96013 whole entry, looked up, the tested form may be a part): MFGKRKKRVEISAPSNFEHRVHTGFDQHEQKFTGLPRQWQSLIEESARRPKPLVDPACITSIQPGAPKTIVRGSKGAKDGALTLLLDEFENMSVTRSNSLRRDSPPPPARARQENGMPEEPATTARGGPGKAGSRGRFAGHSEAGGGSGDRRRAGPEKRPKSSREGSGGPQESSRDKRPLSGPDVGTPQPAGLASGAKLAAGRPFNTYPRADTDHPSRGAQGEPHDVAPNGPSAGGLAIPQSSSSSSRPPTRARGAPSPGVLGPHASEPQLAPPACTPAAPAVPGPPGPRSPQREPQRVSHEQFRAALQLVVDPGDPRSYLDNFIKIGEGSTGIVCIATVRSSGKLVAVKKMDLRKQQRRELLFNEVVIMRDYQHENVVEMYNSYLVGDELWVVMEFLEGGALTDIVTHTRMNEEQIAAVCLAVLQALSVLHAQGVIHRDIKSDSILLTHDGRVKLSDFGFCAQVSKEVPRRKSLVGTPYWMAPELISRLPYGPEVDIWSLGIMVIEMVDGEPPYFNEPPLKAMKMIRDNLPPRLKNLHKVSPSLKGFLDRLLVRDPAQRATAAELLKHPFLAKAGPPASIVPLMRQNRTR

## C=CC(=O)Nc1cc(Nc2ncc(Cl)c(Nc3ccccc3S(=O)(=O)C(C)C)n2)c(OC)cc1N(C)CCN(C)C
[1]
  concentration at 8 h: 740 nM
[2]
  Activity: 0.05%
[3]
  Activity: 5.5%
[4]
  Activity: 96%
[5]
  Activity: 87%
[6]
  Activity: 99%
[7]
  Activity: 0.35%
[8]
  Activity: 6.9%
[9]
  Activity: 0%
[10]
  Activity: 94%
[11]
  Activity: 3.7%
[12]
  Activity: 19%
[13]
  Activity: 99%
[14]
  Activity: 57%
[15]
  Activity: 92%
[16]
  Activity: 78%
[17]
  Activity: 90%
[18]
  Activity: 41%
[19]
  Activity: 96%
[20]
  Activity: 64%
[21]
  Activity: 15%
[22]
  Activity: 100%
[23]
  Activity: 81%
[24]
  IC50: 37 nM
